The values below come from ChEMBL document CHEMBL4680134, “Structural optimization of natural product nordihydroguaretic acid to discover novel analogues as AcrB inhibitors” (Eur J Med Chem, 2020).

Data set [1] addresses T1, Multidrug efflux pump subunit AcrB (Escherichia coli (strain K12)) (UniProt P31224).
T1 sequence (whole entry): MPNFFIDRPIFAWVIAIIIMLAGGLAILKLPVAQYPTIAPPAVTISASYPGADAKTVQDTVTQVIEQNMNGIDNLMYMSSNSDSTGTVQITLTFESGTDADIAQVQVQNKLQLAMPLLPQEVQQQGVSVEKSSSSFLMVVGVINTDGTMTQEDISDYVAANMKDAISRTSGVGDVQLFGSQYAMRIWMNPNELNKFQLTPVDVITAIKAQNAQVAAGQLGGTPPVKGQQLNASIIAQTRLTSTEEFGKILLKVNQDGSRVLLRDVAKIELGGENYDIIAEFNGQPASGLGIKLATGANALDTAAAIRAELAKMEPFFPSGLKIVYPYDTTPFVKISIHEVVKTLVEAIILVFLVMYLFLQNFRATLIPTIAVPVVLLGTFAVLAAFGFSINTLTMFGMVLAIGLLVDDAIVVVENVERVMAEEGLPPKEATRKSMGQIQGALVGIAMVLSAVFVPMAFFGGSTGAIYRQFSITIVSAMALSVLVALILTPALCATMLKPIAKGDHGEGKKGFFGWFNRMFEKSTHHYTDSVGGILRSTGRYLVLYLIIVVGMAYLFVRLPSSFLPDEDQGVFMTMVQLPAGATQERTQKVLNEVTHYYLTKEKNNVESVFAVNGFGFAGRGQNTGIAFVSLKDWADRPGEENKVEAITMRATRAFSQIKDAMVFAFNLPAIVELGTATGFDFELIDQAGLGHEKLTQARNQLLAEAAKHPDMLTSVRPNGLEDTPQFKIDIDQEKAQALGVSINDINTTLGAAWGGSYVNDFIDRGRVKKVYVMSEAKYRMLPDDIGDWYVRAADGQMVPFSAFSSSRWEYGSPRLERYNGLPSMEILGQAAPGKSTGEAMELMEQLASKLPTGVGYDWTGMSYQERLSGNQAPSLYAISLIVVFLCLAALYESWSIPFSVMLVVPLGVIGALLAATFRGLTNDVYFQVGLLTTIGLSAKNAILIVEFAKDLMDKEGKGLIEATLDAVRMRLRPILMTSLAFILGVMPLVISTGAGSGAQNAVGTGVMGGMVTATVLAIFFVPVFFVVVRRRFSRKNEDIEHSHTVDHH
Description: Inhibition of AcrB in Escherichia coli BW25113 assessed as potentiation of chloramphenicol induced antibacterial activity by measuring fold change in chloramphenicol MIC at 256 ug/ml measured after 18 hrs by checkerboard titration method relative to chloramphenicol alone. The note with it: dose 256.0 µg/ml.

Data set [2] concerns Cell membrane. In words: Induction of inner membrane permeabilization in CCCP treated wild type Escherichia coli BW25113 at 64 to 256 ug/ml measured after 10 mins by Di0C2(3) probe based fluorimetric method. The note with it: escherichia coli bw25113, 10 min, dose 64-256 µg/ml. The method, boiled down: (§1)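 Cells left untreated or exposed to compound at 8-256 µg/mL for 10 min, then DiOC2(3) added and fluorescence followed to plateau. Cells re-energized with 0.5% glucose; membrane potential build-up read as fluorescence rise to plateau, then dissipated with CCCP.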

The nature of data set [3]: Growth inhibition of Escherichia coli BW25113 expressing AcrB after 18 hrs by broth microdilution assay. A digest of the protocol: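 MIC determined by 96-well broth microdilution in E. coli BW25113 expressing AcrB ((+)AcrB) and an isogenic acrB-deleted strain ((-)AcrB). Used to set the compound concentrations for synergy testing that produce no direct antibacterial effect.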

In data set [4] the test system is Cell membrane. Description: Induction of inner membrane permeabilization in CCCP treated wild type Escherichia coli BW25113 measured after 10 mins by Di0C2(3) probe based fluorimetric method. The following applies: escherichia coli bw25113, 10 min. The method, boiled down:
as §1

Data set [5] has as its target T1, Multidrug efflux pump subunit AcrB (Escherichia coli (strain K12)). In words: Inhibition of AcrB in Escherichia coli BW25113 assessed as potentiation of tetraphenylphosphonium induced antibacterial activity by measuring fold change in tetraphenylphosphonium MIC at 128 ug/ml measured after 18 hrs by checkerboard titration method relative to tetraphenylphosphonium alone. The following applies: dose 128.0 µg/ml.

For data set [6] the target is unchanged. In words: Inhibition of AcrB in Escherichia coli BW25113 assessed as potentiation of tetraphenylphosphonium induced antibacterial activity by measuring fold change in tetraphenylphosphonium MIC at 256 ug/ml measured after 18 hrs by checkerboard titration method relative to tetraphenylphosphonium alone. The following applies: dose 256.0 µg/ml.

≈ marks a conversion by molar mass, not a printed value.

`Oc1ccc(CCCCc2cc(O)c(O)c(O)c2)cc1O`: the fold change (FC) in data set [1] came to 8. With `C[C@H](Cc1ccc(O)c(O)c1)[C@@H](C)Cc1ccc(O)c(O)c1` [MASOPROCOL], in the data set on Cell membrane [2], the Activity entry is “Toxic”. `Cc1ccc(C(=O)NCCc2ccc(O)c(O)c2)cc1` showed an MIC in data set [3] of 64 µg/mL (≈ 236 µM). In addition, the Activity result in the data set with Cell membrane [4] was “Toxic”. In the case of `O=C(NCCc1ccc(O)c(O)c1)c1cc(O)c(O)c(O)c1`, in data set [5], the fold change (FC) was determined as 4. With `Oc1ccc(CCCCCc2ccc(O)c(O)c2)cc1O`, in data set [6], the fold change (FC) was found to be 32.
